pIC50: −log10 of the molar value.
How the values were obtained:
[1] = molecular target: Protein kinase C alpha type (Homo sapiens, UniProt P17252); experiment: Inhibition of PKCalpha by SPA
[2] = molecular target: Protein kinase C beta type (Homo sapiens, UniProt P05771); experiment: Inhibition of PKCbeta1 by SPA
[3] = molecular target: Protein kinase C delta type (Homo sapiens, UniProt Q05655); experiment: Inhibition of PKCdelta by SPA
[4] = molecular target: T1, Protein kinase C epsilon type (Homo sapiens, UniProt Q02156); experiment: Inhibition of PKCepsilon by SPA
T1 sequence (Q02156 whole entry): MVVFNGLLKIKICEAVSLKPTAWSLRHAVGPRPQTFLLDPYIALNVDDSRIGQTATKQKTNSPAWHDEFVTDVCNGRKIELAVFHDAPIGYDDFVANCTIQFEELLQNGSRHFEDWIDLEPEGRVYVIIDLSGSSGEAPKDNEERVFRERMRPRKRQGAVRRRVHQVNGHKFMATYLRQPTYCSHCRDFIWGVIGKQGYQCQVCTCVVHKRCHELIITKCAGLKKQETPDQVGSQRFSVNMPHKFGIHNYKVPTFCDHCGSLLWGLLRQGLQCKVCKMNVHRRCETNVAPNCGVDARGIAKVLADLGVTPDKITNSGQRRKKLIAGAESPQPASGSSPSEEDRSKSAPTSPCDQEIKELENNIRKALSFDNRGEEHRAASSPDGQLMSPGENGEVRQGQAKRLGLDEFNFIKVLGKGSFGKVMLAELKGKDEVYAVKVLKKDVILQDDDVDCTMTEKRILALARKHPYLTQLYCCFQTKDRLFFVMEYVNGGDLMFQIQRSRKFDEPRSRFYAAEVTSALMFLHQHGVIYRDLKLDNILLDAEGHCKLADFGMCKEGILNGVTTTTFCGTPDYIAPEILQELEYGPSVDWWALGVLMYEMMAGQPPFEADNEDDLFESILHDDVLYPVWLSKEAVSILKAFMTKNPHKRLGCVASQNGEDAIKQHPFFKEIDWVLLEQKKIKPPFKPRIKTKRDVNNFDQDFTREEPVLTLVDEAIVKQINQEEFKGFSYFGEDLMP

[5] = molecular target: Protein kinase C eta type (Homo sapiens, UniProt P24723); experiment: Inhibition of PKCeta by SPA
[6] = molecular target: Protein kinase C theta type (Homo sapiens, UniProt Q04759); experiment: Inhibition of PKCtheta by SPA
[7] = AUC (0 to infinity) in Lewis rat at 5 mg/kg, iv; format: ADME, organism-based; set-up: time infinity, dose 5 mg/kg, route intravenous; conditions: plasma
How it was run: (§1)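 Rats dosed either 5 mg/kg iv in 75% saline (0.9%)-25% PEG400 or 20 mg/kg po in 75% water-25% PEG400. OFA or Lewis rats were used depending on the compound. Values are averages of three animals. AUC is extrapolated to infinity. Oral bioavailability (F) comes from the po and iv exposures.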

[8] = Elimination half life in Lewis rat at 5 mg/kg, iv; format: ADME, organism-based; set-up: dose 5 mg/kg, route intravenous; conditions: in vivo, read-out: beta t1/2 (converted); how it was run: as §1
[9] = Clearance in Lewis rat at 5 mg/kg, iv; format: ADME, organism-based; set-up: dose 5 mg/kg, route intravenous; conditions: in vivo; how it was run: as §1
[10] = Volume of distribution at steady state in Lewis rat at 5 mg/kg, iv; format: ADME, organism-based; set-up: dose 5 mg/kg, route intravenous; conditions: in vivo, read-out: Vdss; how it was run: as §1
[11] = Tmax in Lewis rat at 20 mg/kg, po; format: ADME, organism-based; set-up: dose 20 mg/kg, route oral; conditions: in vivo; how it was run: as §1
[12] = Cmax in Lewis rat at 20 mg/kg, po; format: ADME, organism-based; set-up: dose 20 mg/kg, route oral; conditions: in vivo; how it was run: as §1
[13] = AUC (0 to infinity) in Lewis rat at 20 mg/kg, po; format: ADME, organism-based; set-up: time infinity, dose 20 mg/kg, route oral; conditions: plasma; how it was run: as §1
[14] = Oral bioavailability in Lewis rat at 20 mg/kg, po; format: ADME, organism-based; conditions: in vivo; how it was run: as §1
cells = conditions: Homo sapiens, Jurkat

Chain of Protein kinase C delta type (Q05655 whole entry): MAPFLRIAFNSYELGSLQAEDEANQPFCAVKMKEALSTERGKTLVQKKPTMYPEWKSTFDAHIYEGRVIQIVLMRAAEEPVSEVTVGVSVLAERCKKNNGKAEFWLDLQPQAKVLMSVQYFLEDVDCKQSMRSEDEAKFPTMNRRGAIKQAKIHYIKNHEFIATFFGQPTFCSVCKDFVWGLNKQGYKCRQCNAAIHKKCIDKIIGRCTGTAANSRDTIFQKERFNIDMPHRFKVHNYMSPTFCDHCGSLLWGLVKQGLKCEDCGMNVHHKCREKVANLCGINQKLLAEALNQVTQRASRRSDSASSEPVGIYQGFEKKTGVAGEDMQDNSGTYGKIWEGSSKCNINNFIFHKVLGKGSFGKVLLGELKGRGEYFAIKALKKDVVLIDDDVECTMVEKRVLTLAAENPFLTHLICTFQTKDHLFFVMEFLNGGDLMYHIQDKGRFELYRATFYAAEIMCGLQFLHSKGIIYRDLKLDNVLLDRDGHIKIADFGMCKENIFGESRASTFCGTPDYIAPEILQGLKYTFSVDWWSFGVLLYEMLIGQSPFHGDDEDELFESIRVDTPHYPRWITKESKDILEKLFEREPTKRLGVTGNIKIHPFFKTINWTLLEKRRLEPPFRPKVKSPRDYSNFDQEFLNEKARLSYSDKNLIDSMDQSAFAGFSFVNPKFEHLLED
Chain of Protein kinase C beta type (P05771 whole entry): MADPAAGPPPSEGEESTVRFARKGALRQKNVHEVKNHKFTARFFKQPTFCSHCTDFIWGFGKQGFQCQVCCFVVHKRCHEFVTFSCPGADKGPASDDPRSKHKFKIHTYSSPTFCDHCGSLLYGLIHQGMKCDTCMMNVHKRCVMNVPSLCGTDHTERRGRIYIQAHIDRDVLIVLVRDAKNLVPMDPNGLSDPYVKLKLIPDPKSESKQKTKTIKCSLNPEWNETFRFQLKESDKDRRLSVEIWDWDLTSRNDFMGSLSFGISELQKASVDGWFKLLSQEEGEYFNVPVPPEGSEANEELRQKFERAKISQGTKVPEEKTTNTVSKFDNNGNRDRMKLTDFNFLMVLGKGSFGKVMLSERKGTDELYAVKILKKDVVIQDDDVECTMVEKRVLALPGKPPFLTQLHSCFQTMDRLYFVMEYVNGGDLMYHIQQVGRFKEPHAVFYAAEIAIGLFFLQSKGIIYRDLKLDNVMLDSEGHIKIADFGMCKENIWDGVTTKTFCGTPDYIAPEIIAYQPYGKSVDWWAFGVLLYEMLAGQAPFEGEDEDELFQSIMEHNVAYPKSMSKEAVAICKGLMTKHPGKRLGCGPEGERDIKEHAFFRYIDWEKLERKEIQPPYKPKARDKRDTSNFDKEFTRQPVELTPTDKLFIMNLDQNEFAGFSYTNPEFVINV
Chain of Protein kinase C eta type (P24723 whole entry): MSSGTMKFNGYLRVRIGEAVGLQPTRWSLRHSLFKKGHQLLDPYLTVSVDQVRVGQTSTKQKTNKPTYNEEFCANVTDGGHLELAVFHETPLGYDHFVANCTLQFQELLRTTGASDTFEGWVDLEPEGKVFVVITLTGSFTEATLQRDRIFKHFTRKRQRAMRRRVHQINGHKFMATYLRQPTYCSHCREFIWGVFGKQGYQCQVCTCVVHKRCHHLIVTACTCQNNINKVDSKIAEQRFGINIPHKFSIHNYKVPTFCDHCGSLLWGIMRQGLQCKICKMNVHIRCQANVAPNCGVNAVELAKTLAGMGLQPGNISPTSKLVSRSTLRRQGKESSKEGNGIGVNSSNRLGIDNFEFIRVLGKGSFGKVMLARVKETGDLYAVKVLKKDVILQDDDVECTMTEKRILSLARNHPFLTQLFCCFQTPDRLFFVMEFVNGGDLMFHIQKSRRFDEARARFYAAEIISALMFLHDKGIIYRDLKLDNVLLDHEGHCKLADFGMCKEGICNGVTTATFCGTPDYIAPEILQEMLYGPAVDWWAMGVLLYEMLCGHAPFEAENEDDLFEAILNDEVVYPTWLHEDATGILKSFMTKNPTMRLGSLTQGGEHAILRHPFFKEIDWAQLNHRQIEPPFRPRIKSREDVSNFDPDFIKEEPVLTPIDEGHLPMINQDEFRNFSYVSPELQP
Chain of Protein kinase C theta type (Q04759 whole entry): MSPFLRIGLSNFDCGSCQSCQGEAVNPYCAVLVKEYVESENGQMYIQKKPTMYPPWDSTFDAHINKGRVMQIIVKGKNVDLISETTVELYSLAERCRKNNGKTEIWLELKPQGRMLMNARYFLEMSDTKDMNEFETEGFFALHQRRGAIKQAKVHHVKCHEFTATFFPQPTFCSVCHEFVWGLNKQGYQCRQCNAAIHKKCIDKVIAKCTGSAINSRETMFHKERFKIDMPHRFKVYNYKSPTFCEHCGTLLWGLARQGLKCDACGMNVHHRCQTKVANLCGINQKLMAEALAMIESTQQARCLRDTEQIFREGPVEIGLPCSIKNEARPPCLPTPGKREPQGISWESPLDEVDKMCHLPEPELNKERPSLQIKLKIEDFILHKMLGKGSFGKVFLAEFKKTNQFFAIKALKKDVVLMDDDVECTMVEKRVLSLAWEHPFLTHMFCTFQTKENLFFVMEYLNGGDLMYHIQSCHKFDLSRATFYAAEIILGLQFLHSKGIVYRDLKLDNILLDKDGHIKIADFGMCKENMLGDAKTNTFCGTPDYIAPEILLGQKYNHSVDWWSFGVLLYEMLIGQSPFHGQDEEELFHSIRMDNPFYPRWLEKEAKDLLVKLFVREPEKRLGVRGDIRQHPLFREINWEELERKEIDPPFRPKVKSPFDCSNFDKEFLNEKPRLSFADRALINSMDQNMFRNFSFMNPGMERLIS

## CN1CCN(c2cc(C3=C(c4c[nH]c5ccccc45)C(=O)NC3=O)c3ccccc3c2)CC1
[1]
  pIC50: 9.05
[2]
  pIC50: 8.74
[3]
  pIC50: 8.14
[4]
  pIC50: 7.72
[5]
  pIC50: 7.60
[6]
  pIC50: 8.32
[7]
  AUC(0-inf): 4320 ng·h/mL
[8]
  half-life: 4.5 h
[9]
  clearance: 19.3 mL/min/kg
[10]
  Vd: 12 L/kg
[11]
  Tmax: 2 h
[12]
  Cmax: 242 ng/mL
[13]
  AUC(0-inf): 1990 ng·h/mL
[14]
  bioavailability: 12%
cells
  pIC50: 7.30

From ChEMBL document CHEMBL1156112, “Discovery of 3-(1H-indol-3-yl)-4-[2-(4-methylpiperazin-1-yl)quinazolin-4-yl]pyrrole-2,5-dione (AEB071), a potent and selective inhibitor of protein kinase C isotypes” (J Med Chem, 2009)
